EBNA-1 inhibitor – blocks EBNA-1 binding to DNA | EBNA-1 DNA binding, fluorescence polarization | inhibition, % at 14.8 µM | 300,000 tested, 0.34% active | AID 1950; in the data active = inhibition above about 28%
GRIN3A LBD mod – NR3A (human) ligand-binding domain modulation | 340,000 tested, 2.5% active | NR3A LBD differential scanning fluorimetry, Tm shift; 0% = protein alone, 100% = glycine-bound protein | Tm shift relative to glycine control, % at 25 µM;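 active = melting temperature shift of at least 10% of the positive control shift, at one fixed dose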
DNA FID counter – fluorescent intercalator displacement, NS3 helicase counter-screen | 290,000 tested, 0.17% active | AID 1845 | DNA fluorescent intercalator displacement, fluorescence | inhibition, % at 7.9 µM; in the data active = inhibition above about 37%;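 note: 0% = vehicle and 100% = reference compound; higher means more ethidium bromide displaced from hairpin DNA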
NS3 helicase inh – HCV NS3 helicase inhibition; AID 1800; 290,000 tested, 0.56% active; inhibition, % at 10.9 µM; NS3 helicase DNA unwinding, Cy5 molecular beacon fluorescence;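 active = inhibition above the mean of all tested compounds plus 3 SD, set per campaign, cut at about 35% in these data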;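 note: 0% = DMSO wells and 100% = thioflavine S control wells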
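System: HCV NS3 helicase fragment; control set: DMSO and thioflavine S; technique: Cy5 fluorescence at 0 and 60 min, beacon hairpin quenching; reagent: beacon DNA duplex substrate plus ATP; replicates: singlicate; schedule: 1 h reaction at 25 °C, ATP-initiated; medium: MOPS buffer pH 6.5 with MgCl2, DTT, Tween20, BSA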
FGF22 binding – shifts melting point of recombinant human FGF22; 340,000 tested, 1.5% active; activity (Tm shift, normalised), % at 9.99 µM; Q9HCT0; recombinant FGF22 thermal shift, SYPRO orange fluorescence; percent of sucrose octasulfate shift, DMSO zero;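 active = mean Tm shift, scaled 0 neutral to 100 positive control, at about 1.3% or above, every replicate too, limit read from the data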
Target sequence (Q9HCT0 whole entry, looked up): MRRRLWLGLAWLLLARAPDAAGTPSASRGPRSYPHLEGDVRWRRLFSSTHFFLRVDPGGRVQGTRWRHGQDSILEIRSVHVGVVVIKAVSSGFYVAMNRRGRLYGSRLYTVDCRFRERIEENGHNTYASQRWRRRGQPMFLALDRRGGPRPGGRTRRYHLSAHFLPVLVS
ZTA counter – ZTA (EBV) inhibition in EBNA-1 counter-screen; AID 2234; ZTA-DNA binding, fluorescence polarization; inhibition, % at 11 µM; P03206; 320,000 tested, 0.15% active; in the data active = inhibition above about 33%
Target sequence (P03206 whole entry, looked up): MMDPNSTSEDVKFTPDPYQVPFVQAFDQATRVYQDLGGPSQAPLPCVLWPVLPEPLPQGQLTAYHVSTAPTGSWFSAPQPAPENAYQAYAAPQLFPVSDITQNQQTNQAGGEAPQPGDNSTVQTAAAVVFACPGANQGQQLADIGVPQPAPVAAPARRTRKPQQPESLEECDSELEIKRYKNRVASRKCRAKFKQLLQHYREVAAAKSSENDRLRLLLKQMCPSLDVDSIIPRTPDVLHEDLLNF
Active calls of the source: *. Compounds with a hit are over-represented: about 3.6% of the library has one in this group of screens.

How did COc1ccc(C(=O)Nc2cc(C)on2)cc1[N+](=O)[O-] do in these assays?
EBNA-1 inhibitor: 0; GRIN3A LBD mod: -1; DNA FID counter: -1; NS3 helicase inh: -4; FGF22 binding: 43*; ZTA counter: 4

What do the screens show for `COc1ccc(OC)c(S(=O)(=O)N/N=C(/C)c2c[nH]c3ccccc23)c1`?
GRIN3A LBD mod: 25*; DNA FID counter: -2; NS3 helicase inh: -13; FGF22 binding: 0

Results for Cc1c(NC(=O)CSc2ccc(Cl)cc2)c(=O)n(-c2ccccc2)n1C ?
EBNA-1 inhibitor: 3; GRIN3A LBD mod: -5; DNA FID counter: -20; NS3 helicase inh: 27; FGF22 binding: 44*; ZTA counter: -3

Results for CNC[C@@H]1Oc2ccc(NS(=O)(=O)c3ccc(F)cc3)cc2CC(=O)N([C@@H](C)CO)C[C@H]1C ?
FGF22 binding: 0

What do the screens show for `O=C(N/N=C/c1c[nH]c2ccccc12)c1cc(-c2cccc3ccccc23)n[nH]1`?
EBNA-1 inhibitor: -2; GRIN3A LBD mod: 10; DNA FID counter: 1; NS3 helicase inh: 30; FGF22 binding: 0; ZTA counter: 7

What do the screens show for `C[C@H](CO)N1C[C@H](C)[C@@H](CN(C)C(=O)CC2CC2)Oc2ncc(C#C[C@@H](C)O)cc2C1=O`?
FGF22 binding: 0

What do the screens show for `O=C(C[C@@H]1C=C[C@H](NC(=O)c2cccc(F)c2)[C@@H](CO)O1)NCc1ccccc1`?
FGF22 binding: 0

Results for CCNC(=O)C[C@@H]1CC[C@@H]2[C@@H](COc3ccc(NC(=O)Nc4ccc(Cl)cc4)cc3C(=O)N2C)O1 ?
FGF22 binding: 0

How did COCCNC(=O)C[C@H]1C[C@H]2c3cc(NC(=O)CN(C)C)ccc3O[C@H]2[C@H](CO)O1 do in these assays?
FGF22 binding: -1

How did Clc1nnc(NC2CCCCC2)c(Cl)c1Cl do in these assays?
FGF22 binding: 43*

What do the screens show for `O=C(c1ccccc1F)N1CC[C@@H]2[C@@H](CO)Nc3ccc(C#Cc4ccc(F)cc4)cc3[C@@H]21`?
FGF22 binding: 0

What do the screens show for `Cc1cc(O)c(N)c(C)c1Cl`?
EBNA-1 inhibitor: -2; GRIN3A LBD mod: 1; DNA FID counter: 5; NS3 helicase inh: 1; FGF22 binding: 43*; ZTA counter: -14

What do the screens show for `CCn1c(C(C)NC(=O)c2cccs2)n[nH]c1=S` (stereo unspecified)?
EBNA-1 inhibitor: 4; GRIN3A LBD mod: 10*; DNA FID counter: 0; NS3 helicase inh: 5; FGF22 binding: 0; ZTA counter: -1

What do the screens show for `Cc1ccc(C)c(OCC(=O)N(C)CC(=O)Nc2ccc(Cl)c(C(F)(F)F)c2)c1`?
GRIN3A LBD mod: 12*; FGF22 binding: 0; ZTA counter: 13

What do the screens show for `CCC1CCc2c(sc(NC(=O)C3c4ccccc4Oc4ccccc43)c2C(N)=O)C1` (stereo unspecified)?
EBNA-1 inhibitor: 0; GRIN3A LBD mod: 17*; DNA FID counter: 1; NS3 helicase inh: 6; ZTA counter: 3

What do the screens show for `Cc1nc2cc(NC(=O)Nc3ccc(Br)cc3)ccc2o1`?
EBNA-1 inhibitor: 13; GRIN3A LBD mod: 34*; DNA FID counter: 3; NS3 helicase inh: -13; FGF22 binding: 0; ZTA counter: 19

How did Cc1ccc(C(=O)N/N=C\c2ccc(Br)o2)o1 do in these assays?
EBNA-1 inhibitor: -6; GRIN3A LBD mod: -1; DNA FID counter: -1; NS3 helicase inh: -1; ZTA counter: -8

What do the screens show for `C=C1C(=O)C=C2CN(C(=O)c3ccccc3)[C@@](Cc3ccc(F)cc3)(C(=O)OC)[C@@H]12`?
EBNA-1 inhibitor: 9; GRIN3A LBD mod: 12*; DNA FID counter: -16; NS3 helicase inh: 4; ZTA counter: 5

What do the screens show for `C[C@H](CO)N1C[C@H](C)[C@@H](CN(C)Cc2ccc(Oc3ccccc3)cc2)Oc2ccc(NC(=O)CCN3CCOCC3)cc2C1=O`?
FGF22 binding: 1

What do the screens show for `Cc1ccc(C(=O)Nc2ccc(S(=O)(=O)N3CCCC3)cc2)s1`?
EBNA-1 inhibitor: 0; GRIN3A LBD mod: 24*; DNA FID counter: -8; NS3 helicase inh: -11; FGF22 binding: 0; ZTA counter: 1

Results for C[C@@H]1CN([C@@H](C)CO)C(=O)c2cc(C#Cc3cccnc3)cnc2O[C@@H]1CN(C)Cc1ccccc1 ?
FGF22 binding: 0

How did O=c1[nH]c2cc([N+](=O)[O-])ccc2c2ccc([N+](=O)[O-])cc12 do in these assays?
GRIN3A LBD mod: 13*; FGF22 binding: 0

How did O=C(CN1C(=O)NC(Cc2c[nH]c3ccccc23)C1=O)Nc1ccccc1Br (stereo unspecified) do in these assays?
GRIN3A LBD mod: 5; FGF22 binding: 0; ZTA counter: 13

How did Cc1[nH]c(=O)nc(NN=Cc2ccc(Cl)cc2)c1C(=O)Nc1ccc(Cl)cc1 do in these assays?
GRIN3A LBD mod: 1; FGF22 binding: 43*

Results for CCC(=O)N(C)C[C@H]1Oc2ncc(-c3ccc(C#N)cc3)cc2C(=O)N([C@@H](C)CO)C[C@@H]1C ?
FGF22 binding: 0

Results for COc1ccc(C(=O)O/N=C(\N)c2ccc(Cl)cc2)cc1 ?
EBNA-1 inhibitor: 11; GRIN3A LBD mod: 21*; DNA FID counter: -9; NS3 helicase inh: 9; FGF22 binding: 0; ZTA counter: 6

What do the screens show for `CC(C)c1ccc(NC(=S)NCCc2c[nH]c3ccccc23)cc1`?
EBNA-1 inhibitor: 16; GRIN3A LBD mod: 31*; DNA FID counter: -8; NS3 helicase inh: -29; FGF22 binding: 0; ZTA counter: 5

What do the screens show for `CCN1CCN(c2cc(C)c3cc(NC(=O)c4cncc(Br)c4)ccc3n2)CC1`?
EBNA-1 inhibitor: -4; GRIN3A LBD mod: 1; DNA FID counter: 38*; NS3 helicase inh: -67; ZTA counter: -11

How did CCOC(=O)c1sc(=S)n(Cc2ccccc2)c1C do in these assays?
EBNA-1 inhibitor: 6; GRIN3A LBD mod: 14*; DNA FID counter: -1; NS3 helicase inh: -2; FGF22 binding: 0; ZTA counter: -1

How did Cc1cc(C)cc(N=Cc2c(O)c3ccccc3oc2=O)c1 do in these assays?
EBNA-1 inhibitor: 0; GRIN3A LBD mod: -2; DNA FID counter: 2; NS3 helicase inh: 12; FGF22 binding: 1; ZTA counter: -3

What do the screens show for `C[C@H]1CN([C@@H](C)CO)C(=O)c2cc(-c3cccc(C#N)c3)cnc2O[C@@H]1CN(C)Cc1ccccc1`?
FGF22 binding: 0

How did CC(C)c1ccc(NC(=S)NC2CCCCCC2)cc1 do in these assays?
EBNA-1 inhibitor: -4; GRIN3A LBD mod: -1; DNA FID counter: -12; NS3 helicase inh: -6; FGF22 binding: 0; ZTA counter: 11

How did O=C(CN1CCCC1)Nc1ccc(S(=O)(=O)N2CCCCC2)cc1 do in these assays?
EBNA-1 inhibitor: 6; GRIN3A LBD mod: 0; DNA FID counter: 8; NS3 helicase inh: 7; FGF22 binding: 0; ZTA counter: -18
